# Reference: ChEMBL document CHEMBL1153804, “Optimization of a series of quinazolinone-derived antagonists of CXCR3” (Bioorg Med Chem Lett, 2009)
# Tests used:
# [1] = target: T1, C-X-C chemokine receptor type 3 (Mus musculus, UniProt O88410); assay: Displacement of [125I]-IP10 from mouse CXCR3 expressed in human PBMC after 2 hrs in RPMI buffer by scintillation counting
# T1 sequence (O88410 whole entry): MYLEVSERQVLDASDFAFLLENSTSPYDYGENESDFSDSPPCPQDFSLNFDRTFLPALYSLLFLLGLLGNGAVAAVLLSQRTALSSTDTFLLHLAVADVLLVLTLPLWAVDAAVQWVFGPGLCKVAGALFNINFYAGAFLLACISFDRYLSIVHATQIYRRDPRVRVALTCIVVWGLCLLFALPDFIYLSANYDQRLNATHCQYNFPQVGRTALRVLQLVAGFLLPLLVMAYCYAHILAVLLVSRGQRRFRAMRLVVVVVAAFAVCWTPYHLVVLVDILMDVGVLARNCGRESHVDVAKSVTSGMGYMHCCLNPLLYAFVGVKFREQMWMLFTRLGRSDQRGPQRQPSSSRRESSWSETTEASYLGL
# How it was run: (§1)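 PBMC bearing CXCR3 were co-incubated with antagonist and recombinant human [125I]-IP10 for 2 h at room temperature in RPMI-1640 (no phenol red) with 0.5% BSA. Cells were harvested onto filter plates and bound radioactivity was counted by scintillation. IC50 values are means of three experiments.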
# [2] = target: T2, C-X-C chemokine receptor type 3 (Homo sapiens, UniProt P49682); assay: Displacement of [125I]-1P10 from human CXCR3 expressed in human PBMC after 2 hrs by scintillation counting in plasma
# T2 sequence (P49682 whole entry): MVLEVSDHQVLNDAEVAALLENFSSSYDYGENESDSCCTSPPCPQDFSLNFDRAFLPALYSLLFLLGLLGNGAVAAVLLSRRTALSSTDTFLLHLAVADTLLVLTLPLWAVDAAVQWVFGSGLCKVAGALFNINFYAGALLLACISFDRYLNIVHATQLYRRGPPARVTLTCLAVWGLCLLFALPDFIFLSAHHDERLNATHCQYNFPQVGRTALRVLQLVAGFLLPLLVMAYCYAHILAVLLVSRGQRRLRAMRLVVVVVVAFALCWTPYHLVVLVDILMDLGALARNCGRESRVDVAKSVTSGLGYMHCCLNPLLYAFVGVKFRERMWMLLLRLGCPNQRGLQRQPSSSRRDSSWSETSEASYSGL
# How it was run: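 [125I]-IP10 displacement from CXCR3 on PBMC: cells co-incubated with antagonist and recombinant human [125I]-IP10 for 2 h at room temperature in EDTA-anticoagulated human plasma (from frozen stocks) in place of RPMI buffer. Filter harvest and scintillation counting; IC50 values are means of three experiments.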
# [3] = Clearance in dog at 1 mg/kg, iv; assay type: ADME, organism-based, Canis lupus familiaris; set-up: dose 1 mg/kg, route intravenous; settings: in vivo
# [4] = target: T3, C-X-C chemokine receptor type 3 (Canis lupus familiaris, UniProt Q5KSK8); assay: Displacement of [125I]-IP10 from dog CXCR3 expressed in human PBMC after 2 hrs in RPMI buffer by scintillation counting; how it was run: as §1
# T3 sequence (Q5KSK8 whole entry): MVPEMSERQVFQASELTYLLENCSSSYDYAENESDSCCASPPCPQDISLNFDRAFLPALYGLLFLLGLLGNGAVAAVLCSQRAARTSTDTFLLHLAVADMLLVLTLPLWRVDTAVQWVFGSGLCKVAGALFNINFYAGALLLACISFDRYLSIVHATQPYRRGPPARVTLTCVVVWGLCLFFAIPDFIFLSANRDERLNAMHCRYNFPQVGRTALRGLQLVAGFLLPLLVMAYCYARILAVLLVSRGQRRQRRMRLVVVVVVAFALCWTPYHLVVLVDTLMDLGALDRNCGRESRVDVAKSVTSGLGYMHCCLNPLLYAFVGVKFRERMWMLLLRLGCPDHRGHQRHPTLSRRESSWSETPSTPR
# Blood [5] = assay: Drug level in bleomycin-induced mouse blood at 0.1 mg/mL, sc; assay type: ADME, tissue-based
# [6] = Volume of distribution at steady state in dog at 1 mg/kg, iv; assay type: ADME, organism-based, Canis lupus familiaris; set-up: dose 1 mg/kg, route intravenous; settings: in vivo, read-out: Vdss
# Blood [7] = assay: Drug level in bleomycin-induced mouse blood at 3 mg/mL, sc; assay type: ADME, tissue-based
structure (smiles),measurement,setting,value
CCS(=O)(=O)CCN(C(=O)Cc1ccc(F)c(C(F)(F)F)c1)[C@H](C)c1nc2ncccc2c(=O)n1-c1ccc(OCC(F)(F)F)cc1,IC50,[1],3 nM
same,IC50,[2],6 nM
same,clearance,[3],7.5 mL/min/kg
same,IC50,[4],5 nM
same,Drug uptake,Blood [5],2 ng/mL
same,Vd,[6],1.1 L/kg
same,Drug uptake,Blood [7],18 ng/mL
